From ChEMBL document CHEMBL1124405, “Synthesis and copper-dependent antimycoplasmal activity of 1-amino-3-(2-pyridyl)isoquinoline derivatives. 2. Amidines” (1989)
In brackets after ≈: the same amount, converted by molar mass.

What was measured:
Type in all cases: functional
[1] = tested on: Mycoplasmoides gallisepticum; assay: The anti-mycoplasmal activity was determined against Mycoplasma gallisepticum K514 with the addition of copper (40 uM CuSO4)
In short: (§1)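 Broth-dilution MIC in modified Adler medium at pH 8.0, with heat-inactivated horse serum, benzylpenicillin and phenol red. CuSO4 was added to a final 40 μM. Compounds were in DMSO (final 1.25%) and tested in serial 2-fold dilutions, in duplicate, up to 100 μM. Each tube (3 mL) received 1 mL of fresh culture (A660 0.22, pH 6.8) and was incubated at 37 °C for 24 h. MIC was the lowest concentration without indicator color change.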

[2] = tested on: Mycoplasmoides gallisepticum; assay: The anti-mycoplasmal activity was determined against Mycoplasma gallisepticum K514 without the addition of copper
In short: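 No copper was added; the medium's copper was below 3 μM. The medium was modified Adler at pH 8.0, with horse serum, benzylpenicillin and phenol red. Compounds were in DMSO (final 1.25%) and tested in serial 2-fold duplicate dilutions up to 100 μM. Each tube held 3 mL of medium plus 1 mL of fresh culture (A660 0.22) and was incubated at 37 °C for 24 h. MIC was the lowest concentration preventing phenol red color change.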

[3] = tested on: Mycoplasmoides gallisepticum; assay: The anti-mycoplasmal activity against Mycoplasma gallisepticum K514 with the addition of copper at 40 uM CuSO4; in short: as §1

Compound	MIC [1] [µM]	MIC [2] [µM]	MIC [3] [µM]
N=C(Nc1nc(-c2ccccn2)cc2ccccc12)c1ccncc1	0.039 (≈ 0.0127 µg/mL)	0.39 (≈ 0.127 µg/mL)	–
Cc1cc(C(=N)Nc2nc(-c3ccccn3)cc3ccccc23)ccn1	0.065 (≈ 0.0221 µg/mL)	0.39 (≈ 0.132 µg/mL)	–
N=C(Nc1ccccn1)c1ccccn1	–	> 500	250 (≈ 49.6 µg/mL)
N=C(Nc1nc(-c2ccccn2)cc2ccccc12)c1ccccn1	0.0325 (≈ 0.0106 µg/mL)	0.39 (≈ 0.127 µg/mL)	–
COc1cccc(C(=N)Nc2nc(-c3ccccn3)cc3ccccc23)c1	0.078 (≈ 0.0276 µg/mL)	1.56 (≈ 0.553 µg/mL)	–
Nc1nc(-c2ccccn2)cc2ccccc12	–	452 (≈ 100 µg/mL)	0.45 (≈ 0.0996 µg/mL)
COc1ccc(C(=N)Nc2nc(-c3ccccn3)cc3ccccc23)cc1	0.104 (≈ 0.0369 µg/mL)	0.78 (≈ 0.276 µg/mL)	–
N=C(Nc1nc(-c2ccccn2)cc2ccccc12)c1ccc(Cl)cc1	0.195 (≈ 0.07 µg/mL)	6.25 (≈ 2.24 µg/mL)	–
Cc1cc(C)nc(C(=N)Nc2nc(-c3ccccn3)cc3ccccc23)n1	–	0.195 (≈ 0.0691 µg/mL)	0.0455 (≈ 0.0161 µg/mL)
N=C(Nc1nc(-c2ccccn2)cc2ccccc12)c1ncccn1	0.0325 (≈ 0.0106 µg/mL)	0.195 (≈ 0.0636 µg/mL)	–
Cc1cccc2c(NC(=N)c3ccccn3)nc(-c3ccccc3)cc12	> 100	> 100	–
N=C(Nc1nc(-c2ccccn2)cc2ccccc12)c1cnccn1	0.039 (≈ 0.0127 µg/mL)	0.195 (≈ 0.0636 µg/mL)	–
N=C(Nc1nc(-c2ccccn2)cc2ccccc12)c1cccc(Cl)c1	0.195 (≈ 0.07 µg/mL)	6.25 (≈ 2.24 µg/mL)	–
N=C(Nc1nc(-c2ccccn2)cc2ccccc12)c1ccccc1	0.0634 (≈ 0.0206 µg/mL)	0.195 (≈ 0.0633 µg/mL)	–
CC[C@H]1OC(=O)C[C@@H](O)[C@H](C)[C@@H](O[C@@H]2O[C@H](C)[C@@H](O[C@H]3C[C@@](C)(O)[C@@H](O)[C@H](C)O3)[C@H](N(C)C)[C@H]2O)[C@@H](CC=O)C[C@@H](C)C(=O)/C=C/C(C)=C/[C@@H]1CO[C@@H]1O[C@H](C)[C@@H](O)[C@@H](OC)[C@H]1OC [TYLOSIN]	0.1 (≈ 0.0916 µg/mL)	0.1 (≈ 0.0916 µg/mL)	–
Cc1ccc(C(=N)Nc2nc(-c3ccccn3)cc3ccccc23)cc1	0.0683 (≈ 0.0231 µg/mL)	0.78 (≈ 0.264 µg/mL)	–
CUPRIC SULFATE	–	700	–
N=C(Nc1nc(-c2ccccn2)cc2ccccc12)c1ccc(Cl)c(Cl)c1	0.78 (≈ 0.307 µg/mL)	> 10	–
Cc1cccc(C(=N)Nc2nc(-c3ccccn3)cc3ccccc23)c1	0.0488 (≈ 0.0165 µg/mL)	0.78 (≈ 0.264 µg/mL)	–
Cc1cccc(C(=N)Nc2nc(-c3ccccn3)cc3ccccc23)n1	0.065 (≈ 0.0221 µg/mL)	0.39 (≈ 0.132 µg/mL)	–
